Legend:
[1] = folding enthalpy; higher = less favourable; fluorescence melt of hairpins on a sequencing array, two-state fit; conditions: sodium 0.088 M
Summary of the method: (§1)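 Hairpins were imaged by Cy3 fluorescence on a sequenced MiSeq flow cell with annealed Cy3 and quencher oligos, in 50 mM Na-HEPES pH 8.0, 25 mM NaCl, in 2.5 °C steps up to 60 °C. Bootstrapped two-state fits of normalised signals gave melting temperature and folding enthalpy. Four replicates were combined by inverse variance, and fitted temperatures were raised by 9.35 °C to match UV melts.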

[2] = melting temperature; fluorescence melt of hairpins on a sequencing array, two-state fit, raised by 9.35 °C to match UV melts; conditions: sodium 0.088 M
Summary of the method: as §1

| Sequence | folding enthalpy [1] [kJ/mol] | Tm [2] [°C] |
| --- | --- | --- |
| GAGTGTACGAAAGTACTC (((..(((....)))))) | -49.1 | 32.8 |
| GAGTGTGGAAACGCATTC ((.((.(....).)).)) | -79.6 | 28.5 |
| GAGTTACGAAAGTACTC (((.(((....)))))) | -106 | 43.2 |
| GAGTTACGAAAGTAGCTC (((.(((....))).))) | -144 | 51.2 |
| GAGTTCCGAAAGGACCTC (((.(((....))).))) | -120 | 47.2 |
| GAGTTCGGAAACAAACTC (((((.(....).))))) | -115 | 34 |
| GAGTTGGGAAACCAATTC ((.((((....)))).)) | -120 | 40 |
| GAGTTGGGAAACTAGCTC (((.(.(....).).))) | -62.9 | 29 |
| GAGTTTGCGAAAGCACTC (((..(((....)))))) | -63.8 | 34.1 |
| GAGTTTGGAAACAGACTC ((((.((....)).)))) | -118 | 41.1 |
| GAGTTTGGAAACGAATTC ((.((.(....).)).)) | -76.9 | 33.5 |
| GATAAACCGAAAGGTATC (((..(((....)))))) | -58 | 30 |
| GATAAAGGAAACTTTATC (((((((....))))))) | -133 | 44.4 |
| GATAACGAAAGTTGATC ((((((....))).))) | -46.8 | 27.6 |
| GATAACGGAAACGCTATC ((((.((....)).)))) | -123 | 34.4 |
| GATAAGGCGAAAGCCATC (((..(((....)))))) | -38.5 | 29.6 |
| GATAATGAAAATTATC ((((((....)))))) | -85.8 | 37.9 |
| GATACACGAAAGTGCATC (((.(((....))).))) | -99.1 | 44.2 |
| GATACCCGAAAGGGATC (((.(((....)))))) | -67.3 | 42.1 |
| GATACCGAAAGGTACATC ((((((....)))..))) | -43.6 | 26.9 |
| GATACCGAAAGGTATC ((((((....)))))) | -162 | 62.5 |
| GATACCGAAAGGTCAATC ((((((....)))..))) | -34.7 | 21.7 |
| GATACCGAAAGGTTCATC ((((((....)))..))) | -51.9 | 32 |

| Sequence | folding enthalpy [1] [kJ/mol] | Tm [2] [°C] |
| --- | --- | --- |
| GATACCGGAAACGGTACC (.(((((....))))).) | -57.1 | 38.8 |
| GATACGACGAAAGTCATC (((..(((....)))))) | -44.4 | 24.6 |
| GATACGGGAAACTGTATC (((((.(....).))))) | -155 | 43.8 |
| GATACTGGAAACAGTATC (((((((....))))))) | -169 | 54.6 |
| GATACTGGAAACGGTATC (((((.(....).))))) | -127 | 42.7 |
| GATAGAGGAAACTCTGTC ((.((((....)))).)) | -134 | 38 |
| GATAGCGAAAGCTATATC ((((((....)))..))) | -59.9 | 46.6 |
| GATAGCGAAAGCTATC ((((((....)))))) | -138 | 61.3 |
| GATAGCGAAAGCTCAATC ((((((....)))..))) | -43.6 | 21.7 |
| GATAGCGAAAGCTCTATC ((((((....)))..))) | -46.6 | 26.4 |
| GATAGCGAAAGCTTCATC ((((((....)))..))) | -50.1 | 28.3 |
| GATAGCGGAAACGCTACC (.(((((....))))).) | -50.8 | 40.4 |
| GATAGCGGAAACGCTGTC ((.((((....)))).)) | -105 | 52.2 |
| GATAGGCGAAAGCCCATC (((.(((....))).))) | -57.9 | 37.7 |
| GATAGGCGAAAGCCGATC (((.(((....))).))) | -70.3 | 55.5 |
| GATAGGGCGAAAGCCATC (((..(((....)))))) | -38.1 | 31.2 |
| GATAGGGGAAACCTTATC ((((.((....)).)))) | -107 | 33.6 |
| GATAGGGGAAACTCTATC (((((.(....).))))) | -131 | 35.7 |
| GATATAGAAATATATC ((((((....)))))) | -62.7 | 31.8 |
| GATATCCGAAAGGAATC (((.(((....)))))) | -54.1 | 30.2 |
| GATATCGGAAACGATACC (.(((((....))))).) | -72.4 | 33.7 |
| GATATCGGAAACGATGTC ((.((((....)))).)) | -128 | 46.7 |
| GATATGCGAAAGCAATC (((.(((....)))))) | -44.7 | 30 |

| Sequence | folding enthalpy [1] [kJ/mol] | Tm [2] [°C] |
| --- | --- | --- |
| GATATGCGAAAGCAGATC (((.(((....))).))) | -127 | 53.3 |
| GATATGGGAAACCATATC (((((((....))))))) | -157 | 53.3 |
| GATATTACGAAAGTAATC (((..(((....)))))) | -48.7 | 34.7 |
| GATATTGGAAACGATATC (((((.(....).))))) | -138 | 36.2 |
| GATCAAAAGGTTGATC ((((((....)))))) | -100 | 36.1 |
| GATCAAAATTTTGATC ((((((....)))))) | -168 | 48.3 |
| GATCAAACAATTGATC ((((((....)))))) | -94.5 | 37.1 |
| GATCAAACCTTGATC ((((((...)))))) | -122 | 40.9 |
| GATCAAACGCTTGATC ((((((....)))))) | -124 | 41.5 |
| GATCAAACTTTTGATC ((((((....)))))) | -117 | 45.9 |
| GATCAAAGAATTGATC ((((((....)))))) | -91.4 | 40 |
| GATCAAAGAGTTGATC ((((((....)))))) | -89.2 | 37.2 |
| GATCAAAGCTTTGATC ((((((....)))))) | -240 | 50.8 |
| GATCAAAGGTTTGATC ((((((....)))))) | -135 | 44.8 |
| GATCAAATAATTGATC ((((((....)))))) | -117 | 34.7 |
| GATCAAATATTGATC ((((((...)))))) | -137 | 40.2 |
| GATCAAATGGTTGATC ((((((....)))))) | -119 | 39.6 |
| GATCAAATTATTGATC ((((((....)))))) | -116 | 41.4 |
| GATCAACAGTTGATC ((((((...)))))) | -169 | 41.7 |
| GATCAACCGCTTGATC ((((((....)))))) | -144 | 44.2 |
| GATCAACCGTTTGATC ((((((....)))))) | -147 | 42.8 |
| GATCAACCTTTGATC ((((((...)))))) | -135 | 42 |
| GATCAACGAAAGTTTATC (((.(((....))).))) | -117 | 32.5 |
